pIC50: −log10 of the molar value.
Experiments:
[1] = molecular target: T1, Inosine-5'-monophosphate dehydrogenase 2 (Homo sapiens, UniProt P12268); test: Concentration required for 50% inhibition of human Inosine-5'-monophosphate dehydrogenase 2 using Spectrophotometric assay
Outline: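 Human type II IMPDH, 25 nM final, added to start the reaction. Mix holds 50 µM IMP, 100 µM NAD and varying inhibitor in 0.1 M potassium phosphate pH 7.4, 0.1 M KCl, 3 mM EDTA, 1 mM DTT and 100 µg/mL BSA. NADH formation is followed by absorbance at 340 nm in 1 cm cells. Fractional activity relative to the uninhibited rate is taken against inhibitor concentration.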

[2] = molecular target: T1, Inosine-5'-monophosphate dehydrogenase 2; test: First order rate constant for inactivation of human Inosine-5'-monophosphate dehydrogenase 2
Outline: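 Human type II IMPDH (2 µM) incubated at 23 °C with 20 µM compound (10-fold excess) in 0.1 M potassium phosphate pH 7.9, 0.5 M KCl, 3 mM EDTA, 10 mM DTT and 100 µg/mL BSA. Aliquots taken over time are assayed with 200 µM IMP and 400 µM NAD (8× Km). k_inact comes from a nonlinear first-order fit of remaining activity versus incubation time.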

pIC50 [1]	k obs [2] [s⁻¹]	SMILES
4.43		O=P(O)(O)OC[C@@H]1OC(n2cnc3c(O)nc(/C=C/c4ccccc4)nc32)[C@@H](O)[C@H]1O (stereo partly drawn)
< 3.00		O=P(O)(O)OC[C@@H]1OC(n2cnc3c(O)nc(C(F)F)nc32)[C@@H](O)[C@H]1O (stereo partly drawn)
5.92		O=c1[nH]c(CF)nc2c1ncn2C1O[C@@H](COP(=O)(O)O)[C@H](O)[C@@H]1O (stereo partly drawn)
	0.0144	C=Cc1nc(O)c2ncn(C3O[C@@H](COP(=O)(O)O)[C@H](O)[C@@H]3O)c2n1 (stereo partly drawn)
	0.0528	O=P(O)(O)OC[C@@H]1OC(n2cnc3c(O)nc(CCl)nc32)[C@@H](O)[C@H]1O (stereo partly drawn)
< 3.00		Cc1nc(O)c2ncn(C3O[C@@H](COP(=O)(O)O)[C@H](O)[C@@H]3O)c2n1 (stereo partly drawn)
	0.0164	O=P(O)(O)OC[C@@H]1OC(n2cnc3c(O)nc(CF)nc32)[C@@H](O)[C@H]1O (stereo partly drawn)
6.00		C=Cc1nc2c(ncn2C2O[C@@H](COP(=O)(O)O)[C@H](O)[C@@H]2O)c(=O)[nH]1 (stereo partly drawn)
6.36		O=P(O)(O)OC[C@@H]1OC(n2cnc3c(O)nc(C(O)O)nc32)[C@@H](O)[C@H]1O (stereo partly drawn)
< 3.00		O=P(O)(O)OC[C@@H]1OC(n2cnc3c(O)nc(C(F)(F)F)nc32)[C@@H](O)[C@H]1O (stereo partly drawn)
5.88		O=c1[nH]c(CCl)nc2c1ncn2C1O[C@@H](COP(=O)(O)O)[C@H](O)[C@@H]1O (stereo partly drawn)
3.88		O=c1[nH]c(CO)nc2c1ncn2C1O[C@@H](COP(=O)(O)O)[C@H](O)[C@@H]1O (stereo partly drawn)
3.34		O=P(O)(O)OC[C@@H]1OC(n2cnc3c(O)nc(CCc4ccccc4)nc32)[C@@H](O)[C@H]1O (stereo partly drawn)
